In ChEMBL document CHEMBL1155498, “Glycine amides as PPARalpha agonists” (Bioorg Med Chem Lett, 2010):
≈ marks a conversion by molar mass, not a printed value.

Experiments:
[1] = target: T1, Peroxisome proliferator-activated receptor alpha (Homo sapiens, UniProt Q07869); assay: Agonist activity at Gal4-fused human PPARalpha; type: functional
T1 sequence (Q07869 whole entry): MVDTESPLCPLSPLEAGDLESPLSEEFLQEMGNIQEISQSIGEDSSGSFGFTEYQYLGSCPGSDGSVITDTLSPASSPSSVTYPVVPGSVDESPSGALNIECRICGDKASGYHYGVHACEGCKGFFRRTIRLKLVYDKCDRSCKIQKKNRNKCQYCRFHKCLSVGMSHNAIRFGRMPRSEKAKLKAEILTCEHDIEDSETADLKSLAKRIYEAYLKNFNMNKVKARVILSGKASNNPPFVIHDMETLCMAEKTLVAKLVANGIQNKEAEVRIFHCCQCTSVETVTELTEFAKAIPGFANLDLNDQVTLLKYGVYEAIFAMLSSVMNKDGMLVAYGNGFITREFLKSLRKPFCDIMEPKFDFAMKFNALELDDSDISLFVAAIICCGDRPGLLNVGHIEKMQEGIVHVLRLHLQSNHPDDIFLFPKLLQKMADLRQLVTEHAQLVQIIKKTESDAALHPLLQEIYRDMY

[2] = Clearance in NMRI mouse at 3 mg/kg, iv; type: ADME, organism-based; design: dose 3 mg/kg, route intravenous; conditions: in vivo
In short: (§1)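 Male NMRI mice (n = 3) given 3 mg/kg iv in 20% PEG400. Plasma concentration–time profile followed over about 6 h. Concentrations dose-normalised to 1 mg/kg.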

Mus musculus [3] = assay: Increase in total cholesterol level in human ApoA1 transgenic mouse at 6 mg/kg, po for 7 days (RVb = 29 %); type: functional
In short: (§2)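 Male transgenic hAPO-A1 C57BL/6 mice, n = 10 per dose. Dosed orally once daily for 7 d at 0.6, 2 or 6 mg/kg in Solutol HS15 + ethanol + 0.9% brine (1+1+8), 10 ml/kg. Serum triglycerides and total cholesterol measured photometrically against vehicle control. Total cholesterol serves as a surrogate for HDL.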

[4] = target: T2, Peroxisome proliferator-activated receptor delta (Mus musculus, UniProt P35396); assay: Agonist activity at Gal4-fused mouse PPARdelta; type: functional
T2 sequence (P35396 whole entry): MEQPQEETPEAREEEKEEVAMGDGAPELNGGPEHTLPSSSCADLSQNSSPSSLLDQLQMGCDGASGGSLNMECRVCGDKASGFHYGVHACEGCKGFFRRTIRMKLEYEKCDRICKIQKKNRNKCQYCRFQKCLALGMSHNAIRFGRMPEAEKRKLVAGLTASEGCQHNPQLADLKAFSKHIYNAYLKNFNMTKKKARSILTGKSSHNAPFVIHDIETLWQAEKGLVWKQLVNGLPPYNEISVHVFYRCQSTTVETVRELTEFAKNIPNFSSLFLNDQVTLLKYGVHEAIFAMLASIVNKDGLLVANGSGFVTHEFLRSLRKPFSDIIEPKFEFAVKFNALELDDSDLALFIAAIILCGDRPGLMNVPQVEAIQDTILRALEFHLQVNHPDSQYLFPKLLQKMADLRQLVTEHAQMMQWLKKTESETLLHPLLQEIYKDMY

Mus musculus [5] = assay: Reduction in triglyceride level in human ApoA1 transgenic mouse at 2 mg/kg, po for 7 days relative to control; type: functional; design: scale not given: the % may be the effect or the level left; in short: as §2
Mus musculus [6] = assay: Increase in total cholesterol level in human ApoA1 transgenic mouse at 0.6 mg/kg, po for 7 days (RVb = 29 %); type: functional; in short: as §2
[7] = Aqueous solubility of the compound; type: physicochemical
[8] = target: T3, Peroxisome proliferator-activated receptor gamma (Mus musculus, UniProt P37238); assay: Agonist activity at Gal4-fused mouse PPARgamma; type: functional
T3 sequence (P37238 whole entry): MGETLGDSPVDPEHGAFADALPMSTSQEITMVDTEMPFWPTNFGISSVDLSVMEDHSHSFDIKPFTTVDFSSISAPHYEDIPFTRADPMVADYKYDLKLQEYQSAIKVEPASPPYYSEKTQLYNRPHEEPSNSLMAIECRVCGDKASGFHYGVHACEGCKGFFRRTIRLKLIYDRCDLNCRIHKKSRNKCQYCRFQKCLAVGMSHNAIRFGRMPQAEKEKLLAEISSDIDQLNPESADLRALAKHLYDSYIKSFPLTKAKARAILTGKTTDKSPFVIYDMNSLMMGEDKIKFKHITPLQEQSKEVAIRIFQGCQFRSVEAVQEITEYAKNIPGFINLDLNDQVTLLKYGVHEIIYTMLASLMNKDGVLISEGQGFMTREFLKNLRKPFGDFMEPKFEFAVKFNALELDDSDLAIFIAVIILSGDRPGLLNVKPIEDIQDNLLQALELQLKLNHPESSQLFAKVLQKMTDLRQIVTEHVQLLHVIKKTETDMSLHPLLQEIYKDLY

Albumin = Albumin (Homo sapiens, UniProt P02768); assay: Binding affinity to human serum albumin; type: ADME; conditions: isolated protein
[9] = Half life in NMRI mouse at 3 mg/kg, iv; type: ADME, organism-based; design: dose 3 mg/kg, route intravenous; conditions: in vivo; in short: as §1
[10] = Tmax in NMRI mouse at 10 mg/kg, po; type: ADME, organism-based; design: dose 10 mg/kg, route oral; conditions: in vivo
In short: (§3)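 Male NMRI mice (n = 3) dosed orally at 10 mg/kg as a suspension in 20% PEG 400 (5 ml/kg). Plasma sampled at 7 time points up to 6 h. Concentrations dose-normalised to 1 mg/kg. Bioavailability taken against an iv arm (3 mg/kg, 20% PEG400, n = 3).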

Mus musculus [11] = assay: Reduction in triglyceride level in human ApoA1 transgenic mouse at 0.6 mg/kg, po for 7 days relative to control; type: functional; design: scale not given: the % may be the effect or the level left; in short: as §2
[12] = AUC in NMRI mouse at 10 mg/kg, po; type: ADME, organism-based; design: dose 10 mg/kg, route oral; conditions: plasma; in short: as §3
[13] = target: T4, Peroxisome proliferator-activated receptor alpha (Mus musculus, UniProt P23204); assay: Agonist activity at Gal4-fused mouse PPARalpha; type: functional
T4 sequence (P23204 whole entry): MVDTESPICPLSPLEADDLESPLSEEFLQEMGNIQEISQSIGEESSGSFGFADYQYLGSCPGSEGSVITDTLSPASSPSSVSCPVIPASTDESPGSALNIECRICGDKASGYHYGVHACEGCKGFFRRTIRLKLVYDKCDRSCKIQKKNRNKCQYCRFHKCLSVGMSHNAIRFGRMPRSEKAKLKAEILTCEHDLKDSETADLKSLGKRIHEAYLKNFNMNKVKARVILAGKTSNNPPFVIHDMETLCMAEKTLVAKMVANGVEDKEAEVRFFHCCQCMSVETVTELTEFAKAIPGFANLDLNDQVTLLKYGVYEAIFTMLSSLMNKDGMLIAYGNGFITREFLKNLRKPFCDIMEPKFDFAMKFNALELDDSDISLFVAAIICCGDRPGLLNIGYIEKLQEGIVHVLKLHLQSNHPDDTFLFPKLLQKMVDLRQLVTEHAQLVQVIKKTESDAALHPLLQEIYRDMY

[14] = target: T5, Peroxisome proliferator-activated receptor gamma (Homo sapiens, UniProt P37231); assay: Agonist activity at Gal4-fused human PPARgamma
T5 sequence (P37231 whole entry): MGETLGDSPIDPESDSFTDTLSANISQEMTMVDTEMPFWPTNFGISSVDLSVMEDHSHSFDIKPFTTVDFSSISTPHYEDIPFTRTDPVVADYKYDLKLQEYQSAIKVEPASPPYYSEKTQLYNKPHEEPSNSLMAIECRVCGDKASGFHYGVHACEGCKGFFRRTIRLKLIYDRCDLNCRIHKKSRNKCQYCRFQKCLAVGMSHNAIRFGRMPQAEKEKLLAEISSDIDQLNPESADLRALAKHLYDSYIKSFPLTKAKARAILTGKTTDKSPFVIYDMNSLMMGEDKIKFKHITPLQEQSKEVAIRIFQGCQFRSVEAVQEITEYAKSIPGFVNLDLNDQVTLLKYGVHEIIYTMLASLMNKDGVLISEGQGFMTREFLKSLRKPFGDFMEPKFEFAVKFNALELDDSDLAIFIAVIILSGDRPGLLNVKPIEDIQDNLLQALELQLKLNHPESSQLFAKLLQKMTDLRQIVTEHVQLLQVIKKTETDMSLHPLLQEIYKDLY

[15] = Oral bioavailability in NMRI mouse at 10 mg/kg; type: ADME, organism-based; conditions: in vivo; in short: as §3
Mus musculus [16] = assay: Increase in total cholesterol level in human ApoA1 transgenic mouse at 2 mg/kg, po for 7 days (RVb = 29 %); type: functional; in short: as §2
[17] = target: T6, Peroxisome proliferator-activated receptor delta (Homo sapiens, UniProt Q03181); assay: Agonist activity at Gal4-fused human PPARdelta; type: functional
T6 sequence (Q03181 whole entry): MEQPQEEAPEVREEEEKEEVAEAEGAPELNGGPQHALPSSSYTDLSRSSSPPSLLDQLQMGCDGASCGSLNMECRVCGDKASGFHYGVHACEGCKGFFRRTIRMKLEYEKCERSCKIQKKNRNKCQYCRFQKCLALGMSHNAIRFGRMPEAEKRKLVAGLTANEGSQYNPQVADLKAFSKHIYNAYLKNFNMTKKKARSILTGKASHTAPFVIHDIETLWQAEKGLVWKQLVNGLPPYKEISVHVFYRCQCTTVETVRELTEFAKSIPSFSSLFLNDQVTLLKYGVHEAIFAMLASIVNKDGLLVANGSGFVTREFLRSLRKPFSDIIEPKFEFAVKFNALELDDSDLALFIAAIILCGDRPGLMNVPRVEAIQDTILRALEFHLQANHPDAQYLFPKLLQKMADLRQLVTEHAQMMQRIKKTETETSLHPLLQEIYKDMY

Albumin, sequence (P02768 whole entry): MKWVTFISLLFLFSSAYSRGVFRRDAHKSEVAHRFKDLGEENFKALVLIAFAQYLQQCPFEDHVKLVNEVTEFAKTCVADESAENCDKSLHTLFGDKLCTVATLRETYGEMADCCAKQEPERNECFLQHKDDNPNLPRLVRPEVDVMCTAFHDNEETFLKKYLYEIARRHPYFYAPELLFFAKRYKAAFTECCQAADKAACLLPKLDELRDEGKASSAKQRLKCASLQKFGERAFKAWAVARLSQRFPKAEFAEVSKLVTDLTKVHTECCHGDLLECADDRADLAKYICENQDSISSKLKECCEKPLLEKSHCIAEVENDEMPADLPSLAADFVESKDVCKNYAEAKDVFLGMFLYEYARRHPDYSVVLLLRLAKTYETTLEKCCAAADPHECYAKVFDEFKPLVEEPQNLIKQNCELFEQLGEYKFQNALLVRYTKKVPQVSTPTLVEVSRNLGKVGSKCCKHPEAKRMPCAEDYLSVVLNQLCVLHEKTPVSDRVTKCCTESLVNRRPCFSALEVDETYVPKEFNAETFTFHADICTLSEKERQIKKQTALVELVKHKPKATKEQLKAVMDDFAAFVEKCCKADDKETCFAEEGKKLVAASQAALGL

Question: For `COc1ccc(CN(CC(=O)Nc2ccc(C)cc2C)Cc2ccc(OC(C)(C)C(=O)O)cc2)cc1`, which EC50 [1] is on record?
Answer: Its EC50 is 900 nM.

Question: For `Cc1ccccc1NC(=O)CN(Cc1ccc(OC(C)(C)C(=O)O)cc1)Cc1ccco1`, which EC50 [1] is on record?
Answer: Its EC50 is 2000 nM.

Question: What does the source list for `Cc1ccc(NC(=O)CN(Cc2ccc(OC(C)(C)C(=O)O)cc2)Cc2ccco2)c(C)c1`?
Answer: clearance [2]: 89.2 mL/min/kg; Activity (Mus musculus [3]): 91%; EC50 [4]: 2000 nM; Activity (Mus musculus [5]): -20%; Activity (Mus musculus [6]): 58%; solubility [7]: 500 µg/mL (≈ 1110 µM); EC50 [8]: 300 nM; Activity (Albumin): 10 µM; EC50 [1]: 20 nM; half-life [9]: 2 h; Tmax [10]: 0.5 h; Activity (Mus musculus [11]): -3%; AUC [12]: 370 ng·h/mL; EC50 [13]: 20 nM; EC50 [14]: 800 nM; bioavailability [15]: 20%; Activity (Mus musculus [16]): 74%; EC50 [17]: 6000 nM

Question: Which EC50 [4] does the source give for `CCCCCCCN(CCc1ccc(SC(C)(C)C(=O)O)cc1)C(=O)Nc1ccc(F)cc1F` [GSK-9578] here?
Answer: The EC50 was 2000 nM.

Question: What about the solubility [7] of the same compound?
Answer: Its solubility is 100 µg/mL (≈ 203 µM).

Question: And the EC50 [8]?
Answer: The EC50 was 2500 nM.

Question: And the Activity (Albumin)?
Answer: The Activity was 1.3 µM.

Question: And the EC50 [13]?
Answer: Its EC50 is 10 nM.

Question: And the EC50 [17]?
Answer: Its EC50 is 2000 nM.

Question: For `CCCN(CC(=O)Nc1ccc(C)cc1C)Cc1ccc(OC(C)(C)C(=O)O)cc1`, which EC50 [1] is on record?
Answer: The EC50 was 1000 nM.

Question: With `Cc1ccc(NC(=O)CN(Cc2ccccc2)Cc2ccc(OC(C)(C)C(=O)O)cc2)c(C)c1` as the compound, how does the EC50 [1] read?
Answer: The EC50 was 1000 nM.

Question: With `CCCCCCCN(CC(=O)Nc1ccc(C)cc1C)Cc1ccc(OC(C)(C)C(=O)O)cc1` as the compound, how does the EC50 [1] read?
Answer: Its EC50 is > 25000 nM.

Question: With `COc1ccc(OC)c(NC(=O)CN(Cc2ccc(OC(C)(C)C(=O)O)cc2)Cc2ccco2)c1` as the compound, how does the EC50 [1] read?
Answer: Its EC50 is 300 nM.

Question: Which EC50 [1] does the source give for `CC(C)(Oc1ccc(CN(CC(=O)Nc2ccccn2)Cc2ccco2)cc1)C(=O)O` here?
Answer: The EC50 was > 25000 nM.

Question: For `CCCCN(CC(=O)Nc1ccc(C)cc1C)Cc1ccc(OC(C)(C)C(=O)O)cc1`, which EC50 [1] is on record?
Answer: Its EC50 is 10000 nM.

Question: Which EC50 [1] does the source give for `CC(C)(Oc1ccc(CN(CC(=O)Nc2ccc(F)cc2F)Cc2ccco2)cc1)C(=O)O` here?
Answer: The EC50 was 1500 nM.

Question: With `CC(C)(Oc1ccc(CN(CC(=O)NCc2ccccc2Cl)Cc2ccco2)cc1)C(=O)O` as the compound, how does the EC50 [1] read?
Answer: Its EC50 is 7000 nM.

Question: With `CC(C)(Oc1ccc(CN(CC(=O)NCc2ccccc2)Cc2ccco2)cc1)C(=O)O` as the compound, how does the EC50 [1] read?
Answer: Its EC50 is 13000 nM.

Question: For `Cc1ccc(C)c(NC(=O)CN(Cc2ccc(OC(C)(C)C(=O)O)cc2)Cc2ccco2)c1`, which EC50 [1] is on record?
Answer: Its EC50 is 600 nM.

Question: With `Cc1ccc(NC(=O)CN(Cc2ccc(OC(C)(C)C(=O)O)cc2)Cc2cccs2)c(C)c1` as the compound, how does the EC50 [1] read?
Answer: The EC50 was 700 nM.

Question: With `COc1cccc(NC(=O)CN(Cc2ccc(OC(C)(C)C(=O)O)cc2)Cc2ccco2)c1` as the compound, how does the EC50 [1] read?
Answer: The EC50 was 3000 nM.
